Published values of several laboratories.
Protocols differ between the studies behind these lines.
Target: Glycogen synthase kinase-3 beta (GSK3B, Homo sapiens, UniProt P49841)

SMILES	test	conditions	endpoint	value
COc1ccc2oc(-c3ccc4nc(N)oc4c3)c/c(=N\c3ccccc3NC(=O)CCN)c2c1	binding	1 µM	remaining binding	106%
C=CC(=O)N1CCC([C@@H]2CCNc3c(C(N)=O)c(-c4ccc(Oc5ccccc5)cc4)nn32)CC1	enzyme activity, inhibitor	1 µM	inhibition	16%
CCCCC(=O)Nc1ccc(-c2ccc3ncn(CCC)c(=O)c3c2)cn1	binding, competition with immobilised ligand	0.5 µM	remaining binding	100%
C[C@H]1CC[C@H](n2c3cnccc3c3cnc(Nc4ccc5c(n4)CCN(C(=O)CO)C5)nc32)CC1	cell-free assay	1 µM	remaining signal	72%
C1=C/COCc2cc(ccc2OCCN2CCCC2)Nc2nccc(n2)-c2cccc(c2)COC/1	binding	0.1 µM	remaining binding	82%
CC#CC(=O)N1CCC[C@H]1c1nc(-c2ccc(C(=O)Nc3ccccn3)cc2)c2c(N)nccn12	enzyme activity, inhibitor	1 µM	inhibition	0%
CC(C)S(=O)(=O)c1ccc2nccc(Nc3ccc4sc(C5CCCC5)nc4c3)c2c1	enzyme activity, inhibitor	1 µM	activity vs control	113%
N#Cc1ccc(NC(=O)Nc2ccccc2)cc1	cell-free assay, competition with immobilised ligand	25 µM	remaining binding	100%
CN1CCN(C(=O)c2ccc(NC(=O)Nc3ccc(N(C)c4ccnc(Nc5ccc(CS(C)(=O)=O)cc5)n4)cc3)cc2)CC1	binding	1 µM	remaining binding	95%
Cc1cc(O)c(-c2ccc([C@@H](C)CN(C)C)cc2)c2c1[nH]c(=O)c1sccc12	enzyme activity, inhibitor	0.1 µM, lysate	inhibition	-0.958%
CC(=O)ON=C1C=CC(=C(C#N)c2ccccc2)C=C1	enzyme activity, inhibitor, ADP detection	2 µM	activity vs control	88%
